MrgX1 antag: blocks BAM8-22 activation of human MrgX1 receptor | MRGX1-HEK293 calcium flux, Fluo-4, BAM8-22 antagonism; hits give low values | B-score at 10 µM | 1.3% of 310,000 active;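 active = calcium-response B-score plate-corrected more than 3 library SD below zero, starting fluorescence within 5 deviations, no agonist response on first addition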;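 also: peak minus trough fluorescence over baseline after final BAM8-22 challenge near maximal dose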
Target sequence (Q96LB2 whole entry, looked up): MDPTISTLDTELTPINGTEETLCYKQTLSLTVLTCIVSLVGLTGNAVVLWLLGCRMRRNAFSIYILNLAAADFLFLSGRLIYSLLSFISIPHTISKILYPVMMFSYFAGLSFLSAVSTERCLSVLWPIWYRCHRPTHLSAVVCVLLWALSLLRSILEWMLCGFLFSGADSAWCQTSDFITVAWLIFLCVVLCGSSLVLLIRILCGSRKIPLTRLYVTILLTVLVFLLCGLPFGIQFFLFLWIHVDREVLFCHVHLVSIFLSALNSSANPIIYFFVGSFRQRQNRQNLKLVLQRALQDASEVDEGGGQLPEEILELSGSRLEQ
MrgX1 allo act: allosterically activates human MrgX1 receptor signaling | Q96LB2 | 0.63% of 310,000 active | MrgX1-HEK293, Fluo-4 calcium flux, FDSS; hits give high values | B-score at 10 µM | AID 588675;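 active = plate-corrected calcium response at least 3 library SD above typical, normal starting fluorescence, not activating the receptor alone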;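 also: compound read alongside a low EC10 to EC30 dose of BAM8-22 agonist; peak minus trough fluorescence over baseline measured at the second addition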
RGS4 pot: potentiators or activators of RGS4; AID 463111; HEK293 M3R/inducible RGS4, carbachol calcium flux Fluo4; hits give low values; 0.92% of 310,000 active; B-score at 10 µM;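 active = B-score of the integrated calcium signal more than 4 SD below the library mean, with starting fluorescence not abnormally high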;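 also: negative B-score means reduced calcium response which marks RGS4 activation or potentiation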
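test system = HEK293 cells with stable M3R and inducible RGS4 | schedule = recording 10 s baseline at 1 Hz, 100 s post-agonist | technique = Fluo4-AM (2 µM) calcium-flux fluorescence, kinetic read | measure = Agonist-evoked peak-minus-minimum fluorescence over baseline, integrated ratio, B score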
MrgX1 ag: activates human MrgX1 receptor signaling | B-score at 10 µM | MrgX1-HEK293 cells, Fluo-4 calcium fluorescence, agonist mode; hits give high values | 0.44% of 310,000 active | AID 588627 | Q96LB2;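 active = calcium response B-score plate-corrected fluorescence ratio at least 3 library SD, with starting fluorescence B-score inside 5 SD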
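Assay system: stable human MrgX1 HEK293 cell line. Quantity: 15,000 cells per well. Schedule: cells plated overnight, dye loaded 0.5 h 37 °C, 0.5 h room temperature. Detection: Fluo-4 NW calcium-flux fluorescence, kinetic read. Read-out basis: peak-minus-minimum fluorescence over baseline, converted to B scores. Control set: positive and negative control wells on each plate.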
RGS4 inh: inhibitors of human RGS4; P49798; HEK293 M3R/RGS4 inducible, Fluo-4 calcium flux; hits give high values; triggered by carbachol at its EC20; B-score at 10 µM; 0.45% of 310,000 active; AID 463165;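 active = B-score, a plate-corrected calcium signal, over three deviations above library mean, with baseline fluorescence within five deviations of library mean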;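 also: RGS4 expression induced by doxycycline in cells with stable M3 receptor; B-score is computed from the integrated fluorescence ratio over baseline after carbachol; higher B-score means a larger calcium signal and so more RGS4 inhibition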
Target sequence (P49798 whole entry, looked up): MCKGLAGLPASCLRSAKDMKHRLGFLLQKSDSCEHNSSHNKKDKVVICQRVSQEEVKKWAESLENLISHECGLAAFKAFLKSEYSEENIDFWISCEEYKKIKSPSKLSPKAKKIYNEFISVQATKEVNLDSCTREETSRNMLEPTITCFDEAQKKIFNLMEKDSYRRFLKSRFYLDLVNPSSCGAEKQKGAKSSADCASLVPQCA
Active calls of the source: *; i = inactive; . = no result shown. Only some compounds are listed: those with a hit (about 3.5% of all), similar ones and a draw of the others.

SMILES	MrgX1 antag	MrgX1 allo act	RGS4 pot	MrgX1 ag	RGS4 inh
O=c1[nH]c(=O)n(C2CCCCC2)c(O)c1/C=C/C=Nc1ccccc1	-5*	i	i	i	i
COc1ccccc1N1C(=O)NC(=O)/C(=C\c2cnn(-c3ccccc3)c2)C1=O	i	i	i	i	i
COc1ccc(C(=O)O/N=C(/C(N)=O)P(=O)(OC(C)C)OC(C)C)cc1	i	i	-7.7*	i	i
O=C1NC(=O)N(c2ccccc2)C(=O)/C1=C/C=C/c1ccco1	i	i	i	i	i
CCNC(=S)N1CCn2cccc2C1c1cccnc1 (stereo unspecified)	i	i	i	i	i
Oc1ccccc1-[n+]1c(-c2ccccc2)cc(-c2ccccc2)cc1-c1ccccc1	i	13*	-7.4*	i	i
Cc1c(C=O)c2ccccc2n1Cc1ccc([N+](=O)[O-])cc1	-5.3*	i	i	i	i
CCCc1nc2ccccc2c(=O)n1-c1ccc(OC)cc1	i	i	i	i	i
O=Cc1c(C(=O)O)n(Cc2ccccc2F)c2ccccc12	i	i	i	i	i
Cc1ccccc1-[n+]1c(-c2ccccc2)cc(-c2ccccc2)cc1-c1ccccc1	-7.3*	i	-8.9*	i	i
Cc1ccccc1-n1c(-c2ccc([N+](=O)[O-])cc2)nc2ccccc2c1=O	i	i	-10*	i	i
O=C(CN1CC(c2ccccc2)CC1=O)Nc1cccc(F)c1 (stereo unspecified)	i	i	i	i	i
COc1ccc(-n2c(O)c(C(C)=NCc3ccc4c(c3)OCO4)c(=O)[nH]c2=O)cc1	i	i	i	i	i
O=C(CN1CCCCC1)c1ccc(F)cc1	i	i	i	i	i
C/C(=N\N1CCCCCC1)c1c(O)n(-c2ccc(C)cc2)c(=O)[nH]c1=O	i	i	i	i	i
COc1cc(/C=C/c2nc3ccccc3c(=O)n2-c2cccc(O)c2)ccc1O	i	i	i	i	i
Cc1cc(=O)oc2cc(OCC(=O)N3CCN(Cc4ccc5c(c4)OCO5)CC3)ccc12	i	i	i	i	i
O=[N+]([O-])c1ccc(N2CCCC2)c2ncccc12	i	i	i	i	i
NC(N)=N/N=C/c1ccc(N(c2ccccc2)c2ccccc2)cc1	i	i	-8.3*	i	i
CNC(=S)N1CCN(CCN=Cc2c(O)n(-c3ccc(C)cc3)c(=S)[nH]c2=O)CC1	i	i	i	i	i
O=C(c1ccccc1)C(CN1CCCC1)c1ccccc1 (stereo unspecified)	i	i	-8.4*	i	i
O=C1NC(=O)N(c2ccc(Cl)cc2)C(=O)/C1=C\c1ccc(Sc2nc3ccccc3[nH]2)o1	i	17*	i	i	i
COC(=O)C(O)(c1ccc(NC(=S)NC(=O)c2ccc(Cl)cc2Cl)c(C)c1)C(F)(F)F (stereo unspecified)	i	i	i	i	i
CCCOC(=O)c1ccc(-[n+]2c(-c3ccccc3)cc(-c3ccccc3)cc2-c2ccccc2)cc1	i	i	-7.2*	34*	i
Oc1ccc(-[n+]2c(-c3ccccc3)cc(-c3ccccc3)cc2-c2ccccc2)cc1	-7.9*	12*	-7.2*	i	i
SMILES	MrgX1 antag	MrgX1 allo act	RGS4 pot	MrgX1 ag	RGS4 inh
C=C1C(=O)O[C@H]2C[C@@H](C)[C@@H]3C=CC(=O)[C@@]3(C)C[C@H]12	i	i	i	i	6.3*
Cc1cc(C=C2C(=O)NC(=S)NC2=O)c(C)n1C1CCCC1	i	i	i	i	i
Cc1c(CC(=O)N2C[C@H]3C[C@@H](C2)c2cccc(=O)n2C3)c(=O)oc2cc(O)c(Cl)cc12	i	i	i	i	i
Clc1ccccc1CN1CCN(c2ccccc2)CC1	i	i	i	i	i
CN1CCN2c3ccc(N)cc3CC3(C(=O)NC(=O)NC3=O)C2C1 (stereo unspecified)	.	.	i	.	i
Brc1ccc(-[n+]2c(-c3ccccc3)cc(-c3ccccc3)cc2-c2ccccc2)cc1	i	i	-8.6*	i	i
COc1ccc(C(=O)C2CCCN(C3CSCCSC3)C2)cc1OC (stereo unspecified)	i	i	-7.5*	i	i
CC(C)N(CC(O)c1cccc([N+](=O)[O-])c1)C(C)C (stereo unspecified)	-6.2*	i	i	i	i
COc1ccc(C(=O)N2CCOCC2)cc1S(=O)(=O)N1CCC(C)CC1	i	i	i	i	i
Nc1ccccc1-[n+]1c(-c2ccccc2)cc(-c2ccccc2)cc1-c1ccccc1	-7.3*	i	i	i	i
CN1C(=O)/C(=C/c2ccc(N3CCCCCC3)o2)C(=O)NC1=S	i	i	i	32*	i
C[N+](C)(N)CCOC(=O)C(O)(c1ccccc1)C1CCCCC1 (stereo unspecified)	i	i	-8.2*	i	i
C=C(C=O)C[C@@H]1C[C@H](O)C2OC3C[C@]4(C)OC5/C=C\CC6OC7C(CC=CCC6OC5CCCC4OC3CC2O1)OC1CC2OC3CC(=O)OC3C[C@@H](C)C[C@@]2(C)OC1C[C@@H]7C (stereo partly specified)	.	.	-9.7*	.	i
C/C=C1/CC(C)C(C)(O)C(=O)OCC2CCN3CCC(OC1=O)C23 (stereo unspecified)	i	i	-8.2*	i	i
N#CC(C#N)=Cc1ccc(N2CCOCC2)cc1	i	i	i	i	i
Cc1ccc(OCCOc2cccc(C=C3C(=O)NC(=O)NC3=O)c2)c(C)c1	i	i	i	i	i
COc1ccc(NC(=O)C2C3CCC(O3)C2C(=O)O)c(OC)c1 (stereo unspecified)	i	i	i	i	i
COc1cccc(C(=O)C2CN(C)CC2c2ccc(Cl)cc2)c1 (stereo unspecified)	i	i	i	i	i
CN1CCN(c2cccc3c2C(=O)c2ccccc2C3=O)CC1	.	.	i	.	i
CN=C1CN(O)C(c2ccccc2)=c2cc(Cl)ccc2=N1	i	9.6*	i	i	i
CC[N+](C)(CC)CCCOC(=O)C(O)(c1ccccc1)C1CCCCC1 (stereo unspecified)	i	i	-7.1*	i	i
